Assay results: ChEMBL document CHEMBL1938268, “Synthesis, characterization and in vitro biological evaluation of some novel diarylsulfonylureas as potential cytotoxic and antimicrobial agents” (Bioorg Med Chem Lett, 2012)
Values after ≈ are worked out from the molar mass of the structure shown.

What was measured:
Candida albicans = assay: Antifungal activity against Candida albicans NCIM 3102 after 48 hrs by agar well diffusion assay; type: functional; settings: NCIM 3102, 48 h
Summary of the method: (§1)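 Fungal spore suspensions in sterile distilled water set to final 10⁶ CFU/mL; 0.1 mL spread on Potato-Dextrose-Agar. NCCLS agar well diffusion with NCIM standard strains: 6 mm wells given 0.1 mL compound diluted in 1% DMSO, final 16 to 512 µg/mL. Triplicate plates held 48 h at 28 0.2 °C. MIC is lowest concentration fully inhibiting growth.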

Aspergillus oryzae = assay: Antifungal activity against Aspergillus oryzae NCIM 643 after 48 hrs by agar well diffusion assay; type: functional; settings: NCIM 643, 48 h; summary of the method: as §1
Staphylococcus aureus = assay: Antibacterial activity against Staphylococcus aureus NCIM 2079 after 24 hrs by agar well diffusion assay; type: functional; settings: NCIM 2079, 24 h
Summary of the method: (§2)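 Agar well diffusion per NCCLS; NCIM standard strains. Nutrient agar seeded with 0.1 mL bacterial suspension in sterile 0.85% saline at 10⁵ CFU/mL. Plates in triplicate, 37 0.5 °C, 24 h. MIC taken as lowest concentration giving complete growth inhibition.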

Bacillus subtilis = assay: Antibacterial activity against Bacillus subtilis NCIM 2063 after 24 hrs by agar well diffusion assay; type: functional; settings: NCIM 2063, 24 h; summary of the method: as §2
Pseudomonas aeruginosa = assay: Antibacterial activity against Pseudomonas aeruginosa NCIM 2036 after 24 hrs by agar well diffusion assay; type: functional; settings: NCIM 2036, 24 h; summary of the method: as §2
Aspergillus niger = assay: Antifungal activity against Aspergillus niger NCIM 548 after 48 hrs by agar well diffusion assay; type: functional; settings: NCIM 548, 48 h; summary of the method: as §1
Penicillium chrysogenum = assay: Antifungal activity against Penicillium chrysogenum NCIM 738 after 48 hrs by agar well diffusion assay; type: functional; settings: NCIM 738, 48 h; summary of the method: as §1
Proteus vulgaris = assay: Antibacterial activity against Proteus vulgaris NCIM 2813 after 24 hrs by agar well diffusion assay; type: functional; settings: NCIM 2813, 24 h; summary of the method: as §2
Bacillus pumilus = assay: Antibacterial activity against Bacillus pumilus NCIM 2327 after 24 hrs by agar well diffusion assay; settings: NCIM 2327, 24 h
Escherichia coli = assay: Antibacterial activity against Escherichia coli NCIM 2065 after 24 hrs by agar well diffusion assay; type: functional; settings: NCIM 2065, 24 h; summary of the method: as §2
[1] = Toxicity against Brine shrimp nauplii after 24 hrs; type: organism-based; settings: artemia salina, in vivo; read-out: ED50
Summary of the method: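 Artemia salina nauplii hatched 38 h in sterile brine (sea salt 38 g/L, pH 8.5) under aeration; 10 nauplii per vial exposed to graded compound concentrations in 5 mL final volume, 37 °C, 24 h under incandescent light. Survivors counted; percent lethality versus vehicle-treated controls; ED50 from probit analysis; podophyllotoxin positive control.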

Micrococcus luteus = assay: Antibacterial activity against Micrococcus luteus NCIM 2155 after 24 hrs by agar well diffusion assay; type: functional; settings: NCIM 2155, 24 h; summary of the method: as §2
Klebsiella pneumoniae = assay: Antibacterial activity against Klebsiella pneumoniae NCIM 5082 after 24 hrs by agar well diffusion assay; type: functional; settings: NCIM 5082, 24 h; summary of the method: as §2

Structure (SMILES) | MIC (Candida albicans) | MIC (Aspergillus oryzae) | MIC (Staphylococcus aureus) | MIC (Bacillus subtilis) | MIC (Pseudomonas aeruginosa) | MIC (Aspergillus niger) | MIC (Penicillium chrysogenum) | MIC (Proteus vulgaris) | MIC (Bacillus pumilus) | MIC (Escherichia coli) | LC50 at 24 h [1] | MIC (Micrococcus luteus) | MIC (Klebsiella pneumoniae)
COc1cc(/C=C/C(=O)c2ccccc2NC(=O)NS(=O)(=O)c2ccc(C)cc2)ccc1O | 128 µg/mL (≈ 274 µM) | 128 µg/mL (≈ 274 µM) | 128 µg/mL (≈ 274 µM) | 64 µg/mL (≈ 137 µM) | 64 µg/mL (≈ 137 µM) | 128 µg/mL (≈ 274 µM) | 128 µg/mL (≈ 274 µM) | 128 µg/mL (≈ 274 µM) | 64 µg/mL (≈ 137 µM) | 64 µg/mL (≈ 137 µM) | 17.8 µg/mL (≈ 38.2 µM) | 128 µg/mL (≈ 274 µM) | 128 µg/mL (≈ 274 µM)
Cc1ccc(S(=O)(=O)NC(=O)Nc2ccccc2C(=O)/C=C/c2ccccc2[N+](=O)[O-])cc1 | 16 µg/mL (≈ 34.4 µM) | 16 µg/mL (≈ 34.4 µM) | 16 µg/mL (≈ 34.4 µM) | 16 µg/mL (≈ 34.4 µM) | 16 µg/mL (≈ 34.4 µM) | 16 µg/mL (≈ 34.4 µM) | 16 µg/mL (≈ 34.4 µM) | 32 µg/mL (≈ 68.7 µM) | 16 µg/mL (≈ 34.4 µM) | 32 µg/mL (≈ 68.7 µM) | 40.1 µg/mL (≈ 86.2 µM) | 32 µg/mL (≈ 68.7 µM) | 32 µg/mL (≈ 68.7 µM)
Cc1ccc(S(=O)(=O)NC(=O)Nc2ccccc2C(=O)/C=C/c2cccc([N+](=O)[O-])c2)cc1 | 256 µg/mL (≈ 550 µM) | 256 µg/mL (≈ 550 µM) | 256 µg/mL (≈ 550 µM) | 256 µg/mL (≈ 550 µM) | 256 µg/mL (≈ 550 µM) | 256 µg/mL (≈ 550 µM) | 256 µg/mL (≈ 550 µM) | 256 µg/mL (≈ 550 µM) | 256 µg/mL (≈ 550 µM) | 256 µg/mL (≈ 550 µM) | 44.5 µg/mL (≈ 95.5 µM) | 256 µg/mL (≈ 550 µM) | 256 µg/mL (≈ 550 µM)
Cc1ccc(S(=O)(=O)NC(=O)Nc2ccccc2C(=O)/C=C/c2cc(O)ccc2[N+](=O)[O-])cc1 | 32 µg/mL (≈ 66.5 µM) | 64 µg/mL (≈ 133 µM) | 16 µg/mL (≈ 33.2 µM) | 16 µg/mL (≈ 33.2 µM) | 16 µg/mL (≈ 33.2 µM) | 64 µg/mL (≈ 133 µM) | 64 µg/mL (≈ 133 µM) | 64 µg/mL (≈ 133 µM) | 16 µg/mL (≈ 33.2 µM) | 16 µg/mL (≈ 33.2 µM) | 18.3 µg/mL (≈ 38 µM) | 64 µg/mL (≈ 133 µM) | 64 µg/mL (≈ 133 µM)
Cc1ccc(S(=O)(=O)NC(=O)Nc2ccccc2C(=O)/C=C/c2cccc(F)c2)cc1 | 64 µg/mL (≈ 146 µM) | 64 µg/mL (≈ 146 µM) | 16 µg/mL (≈ 36.5 µM) | 16 µg/mL (≈ 36.5 µM) | 16 µg/mL (≈ 36.5 µM) | 64 µg/mL (≈ 146 µM) | 64 µg/mL (≈ 146 µM) | 64 µg/mL (≈ 146 µM) | 16 µg/mL (≈ 36.5 µM) | 16 µg/mL (≈ 36.5 µM) | 4.13 µg/mL (≈ 9.42 µM) | 64 µg/mL (≈ 146 µM) | 64 µg/mL (≈ 146 µM)
Cc1ccc(S(=O)(=O)NC(=O)Nc2ccccc2C(=O)/C=C/c2ccc(F)cc2)cc1 | 64 µg/mL (≈ 146 µM) | 64 µg/mL (≈ 146 µM) | 32 µg/mL (≈ 73 µM) | 16 µg/mL (≈ 36.5 µM) | 32 µg/mL (≈ 73 µM) | 64 µg/mL (≈ 146 µM) | 64 µg/mL (≈ 146 µM) | 16 µg/mL (≈ 36.5 µM) | 32 µg/mL (≈ 73 µM) | 32 µg/mL (≈ 73 µM) | 3.96 µg/mL (≈ 9.03 µM) | 64 µg/mL (≈ 146 µM) | 16 µg/mL (≈ 36.5 µM)
Cc1ccc(S(=O)(=O)NC(=O)Nc2ccccc2C(=O)/C=C/c2ccccc2Cl)cc1 | 128 µg/mL (≈ 281 µM) | 128 µg/mL (≈ 281 µM) | 64 µg/mL (≈ 141 µM) | 64 µg/mL (≈ 141 µM) | 64 µg/mL (≈ 141 µM) | 128 µg/mL (≈ 281 µM) | 128 µg/mL (≈ 281 µM) | 128 µg/mL (≈ 281 µM) | 64 µg/mL (≈ 141 µM) | 64 µg/mL (≈ 141 µM) | 12.8 µg/mL (≈ 28.1 µM) | 128 µg/mL (≈ 281 µM) | 128 µg/mL (≈ 281 µM)
Cc1ccc(S(=O)(=O)NC(=O)Nc2ccccc2C(=O)/C=C/c2ccc(Cl)cc2)cc1 | 64 µg/mL (≈ 141 µM) | 64 µg/mL (≈ 141 µM) | 32 µg/mL (≈ 70.3 µM) | 32 µg/mL (≈ 70.3 µM) | 32 µg/mL (≈ 70.3 µM) | 64 µg/mL (≈ 141 µM) | 64 µg/mL (≈ 141 µM) | 64 µg/mL (≈ 141 µM) | 32 µg/mL (≈ 70.3 µM) | 32 µg/mL (≈ 70.3 µM) | 6.92 µg/mL (≈ 15.2 µM) | 64 µg/mL (≈ 141 µM) | 64 µg/mL (≈ 141 µM)
Cc1ccc(S(=O)(=O)NC(=O)Nc2ccccc2C(=O)/C=C/c2ccc(Cl)cc2Cl)cc1 | 64 µg/mL (≈ 131 µM) | 64 µg/mL (≈ 131 µM) | 32 µg/mL (≈ 65.4 µM) | 16 µg/mL (≈ 32.7 µM) | 16 µg/mL (≈ 32.7 µM) | 64 µg/mL (≈ 131 µM) | 64 µg/mL (≈ 131 µM) | 64 µg/mL (≈ 131 µM) | 32 µg/mL (≈ 65.4 µM) | 32 µg/mL (≈ 65.4 µM) | 8.34 µg/mL (≈ 17 µM) | 64 µg/mL (≈ 131 µM) | 64 µg/mL (≈ 131 µM)
CC(=O)N1CCN(c2ccc(OCC3COC(Cn4ccnc4)(c4ccc(Cl)cc4Cl)O3)cc2)CC1 (configuration not stated) [KETOCONAZOLE] | 16 µg/mL (≈ 30.1 µM) | 16 µg/mL (≈ 30.1 µM) |  |  |  | 16 µg/mL (≈ 30.1 µM) | 16 µg/mL (≈ 30.1 µM) |  |  |  |  |  | 
COc1cc([C@@H]2c3cc4c(cc3[C@H](O)[C@H]3COC(=O)[C@H]23)OCO4)cc(OC)c1OC [PODOFILOX] |  |  |  |  |  |  |  |  |  |  | 3.61 µg/mL (≈ 8.71 µM) |  | 
